This is an account of results in paper PMC2906681 (Biochemical pharmacology, 2010).

Changes are numbered by the printed parent chain.

The test system of one data set is Shp1. Particulars: cited from earlier work.
The subject of a further data set is most of other PTPs. Particulars: cited from earlier work.
The test system of a further data set is cells. In words: Confocal laser scanning microscopy of compound uptake. In kind it is in vitro ADME. The settings on record: 25 µM, 3 h. The method in brief:
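TF-1/Shp2E76K cells grown in glass-bottom dishes were exposed to test compound at 25 µM for 3 h, then Hoechst 33342 (5 µg/ml) was added. Internal confocal sections were imaged with a 63X/1.40NA oil objective (2,520×), using 458 nm argon and 405 nm diode excitation with tunable emission filters. Compound fluorescence was viewed green.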

Data set [1] deals with TF-1/Shp2^E76K cells. In words: Cell growth assay. In kind it is cell-based. Particulars: GM-CSF-free medium, 4 days. The gist of the method:
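TF-1/Shp2E76K cells were plated at 1,000 cells/well in triplicate in RPMI1640/10% FBS without GM-CSF, with test compound. The compound volume was ≤0.1% of the total. Cells were incubated 4 days at 37 °C/5% CO2, then relative viable cell number was read with CellTiterGlo. Data came from two triplicate experiments.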

Data set [2] relates to TF-1/Shp2^E76K cells. The data set can be described thus: Fluorescence uptake assay. It is filed as in vitro ADME. The settings on record: 5 h incubation, ex/em 485/535 nm. The gist of the method:
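TF-1/Shp2E76K cells (6 × 10^5 in 1 ml RPMI1640/10% FBS) were incubated 5 h at 37 °C/5% CO2 with test compound or DMSO. Fluorescence (485/535 nm) was read in the whole suspension, then in cell-free medium (supernatant plus washes) and in twice-washed pellets. Fraction totals were expressed relative to the 100 µM suspension, set as 100%. Two duplicate experiments (n = 4).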

In data set [3] the target is T1, His-tagged Shp2 (amino acids 1–525) (Homo sapiens, UniProt Q06124).
T1 sequence (Q06124 1-525): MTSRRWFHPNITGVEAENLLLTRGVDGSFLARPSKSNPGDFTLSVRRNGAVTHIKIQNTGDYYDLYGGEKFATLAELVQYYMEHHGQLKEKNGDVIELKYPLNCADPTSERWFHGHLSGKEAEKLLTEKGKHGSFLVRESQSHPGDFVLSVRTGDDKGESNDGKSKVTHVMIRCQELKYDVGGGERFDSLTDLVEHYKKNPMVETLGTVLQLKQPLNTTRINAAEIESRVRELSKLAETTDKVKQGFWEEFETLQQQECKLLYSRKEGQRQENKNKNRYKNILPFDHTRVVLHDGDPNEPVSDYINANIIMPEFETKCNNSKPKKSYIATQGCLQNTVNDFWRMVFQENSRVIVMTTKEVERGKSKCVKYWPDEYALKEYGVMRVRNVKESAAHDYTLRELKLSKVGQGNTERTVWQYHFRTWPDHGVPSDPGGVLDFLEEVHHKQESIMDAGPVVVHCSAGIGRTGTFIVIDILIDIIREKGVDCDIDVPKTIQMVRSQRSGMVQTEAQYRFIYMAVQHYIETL
In words: Surface plasmon resonance. The settings on record: SPR, 1:1 binding model. (In SPR one partner is held on a chip, and binding of the other changes the refractive index at the surface.)

The target in data set [4] is T2, non-fusion Shp2 PTP protein (Homo sapiens, UniProt Q06124).
T2 sequence (Q06124 247-517 limits assumed): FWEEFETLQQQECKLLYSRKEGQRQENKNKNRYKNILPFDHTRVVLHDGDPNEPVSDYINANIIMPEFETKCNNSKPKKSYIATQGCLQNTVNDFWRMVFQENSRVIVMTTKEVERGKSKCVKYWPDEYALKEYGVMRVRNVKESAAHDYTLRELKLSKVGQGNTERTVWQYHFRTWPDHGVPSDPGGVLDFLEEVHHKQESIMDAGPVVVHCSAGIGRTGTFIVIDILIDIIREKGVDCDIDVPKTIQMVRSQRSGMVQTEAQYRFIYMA
In words: Enzyme kinetics analysis of Shp2 PTP inhibition. In kind it is biochemical. Particulars: Lineweaver-Burk, AIC comparison.

Data set [5] concerns the target T3, Shp2 (Homo sapiens, UniProt Q06124).
T3 sequence (Q06124 1-593): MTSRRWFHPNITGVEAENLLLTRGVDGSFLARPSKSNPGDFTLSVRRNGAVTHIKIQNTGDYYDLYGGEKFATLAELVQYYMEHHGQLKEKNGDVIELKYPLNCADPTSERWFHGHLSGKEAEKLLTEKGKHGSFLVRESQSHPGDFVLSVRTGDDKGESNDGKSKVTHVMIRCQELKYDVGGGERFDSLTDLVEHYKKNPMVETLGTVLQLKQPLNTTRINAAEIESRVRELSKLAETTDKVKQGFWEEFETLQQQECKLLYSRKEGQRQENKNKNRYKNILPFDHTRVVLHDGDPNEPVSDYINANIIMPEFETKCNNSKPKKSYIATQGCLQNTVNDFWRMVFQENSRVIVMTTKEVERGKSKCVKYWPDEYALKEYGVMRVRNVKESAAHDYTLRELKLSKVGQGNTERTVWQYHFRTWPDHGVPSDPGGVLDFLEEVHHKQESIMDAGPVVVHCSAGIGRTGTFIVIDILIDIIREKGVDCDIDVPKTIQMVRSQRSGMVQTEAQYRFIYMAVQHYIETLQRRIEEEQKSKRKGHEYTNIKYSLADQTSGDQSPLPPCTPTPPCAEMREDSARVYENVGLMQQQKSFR
In words: Cell-based Shp2 inhibition assays.

In data set [6] the target is T3, Shp2. The data set can be described thus: EGF-stimulated Shp2 PTP activity in immune complexes from MDA-MB-468 cells. Particulars: 100 µM pre-treatment overnight, EGF 50 ng/ml 10 min. It is filed as cell-based. The gist of the method:
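Sub-confluent MDA-MB-468 cells were serum-starved 18 h in DMEM/0.1% BSA, pretreated overnight with test compound (20 or 100 µM), then EGF-stimulated (50 ng/ml, 10 min). Lysate (0.2 mg, Hepes pH 7.4 PTP lysis buffer) was immunoprecipitated with anti-Shp2/protein G for 2 h at 4 °C and washed. Complexes were reacted with 50 µM DiFMUP for 20 min at room temperature, and DiFMU fluorescence was read. Pellets were immunoblotted for Shp2. Two experiments, duplicates.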

For a further data set, the target named is T4, Shp2^E76K (Homo sapiens, UniProt Q06124, E76K).
T4 sequence (Q06124 1-593 E76K): T3 sequence (Q06124 1-593) with E76K
In words: Shp2^E76K PTP activity in immune complexes from TF-1/Shp2^E76K cells. It is filed as cell-based. The settings on record: GM-CSF-free medium. The gist of the method:
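TF-1/Shp2E76K cells were treated in GM-CSF-free RPMI1640/10% FBS with test compound at various concentrations. Flag-Shp2E76K was immunoprecipitated with anti-Flag M2/protein G (0.2 mg lysate, 2 h, 4 °C) and washed. Complexes were incubated with 50 µM DiFMUP for 20 min at room temperature, and fluorescence was measured. Part of each immunoprecipitate was blotted for Shp2. Two experiments.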

In the next data set the test system is ISRE-luciferase reporter. In words: ISRE luciferase reporter assay in HT-29 cells. Particulars: IFN-γ 50 U/ml alone, 6 h. In kind it is cell-based. The method in brief:
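HT-29 cells (5 × 10^5 per well) were co-transfected by lipofection with 1.6 µg pISRE-Luc and 0.4 µg β-gal plasmids. They were then stimulated with 50 U/ml IFN-γ for 6 h or left unstimulated. Luciferase was normalized to β-galactosidase activity; two duplicate experiments (n = 4).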

The test system of the next data set is HT-29 cells. In words: Cell growth assay. It is filed as cell-based. The settings on record: IFN-γ 100 U/ml alone, 4 days. The gist of the method: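 HT-29 cells at 1,000 cells/well, in triplicate, in RPMI1640/10% FBS with IFN-γ (100 U/ml) and/or test compound or vehicle. Compound volume kept ≤0.1% of total. Incubated 4 days at 37 °C/5% CO2. Relative viable cell number was read by CellTiterGlo luminescence. Synergism of the two agents was calculated with the Bliss definition.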

On to `O=C(O)c1cc(O)c(=O)c2c(O)c(O)ccc2c1` [DCA, 7-deshydroxypyrogallin-4-carboxylic acid], for which the “Shp1 inhibition compared with Shp2” value in the data set on Shp1 is “same potency”.
`O=C1C(=NNc2ccc(S(=O)(=O)O)cc2)C(c2ccc([N+](=O)[O-])cc2)=NN1c1ccccc1` [PHPS1, phenylhydrazonopyrazolone sulfonate 1]: the “selectivity against Shp1” value in the data set on Shp1 is 14 fold. The “selectivity against most of other PTPs” value with most of other PTPs is on record as more than 10.
Take `O=C1Nc2ccc(S(=O)(=O)NCc3ccc(F)cc3)cc2/C1=N/Nc1cccc(C(=O)O)c1` [SPI-112, (Z)-3-(2-(5-(N-(4-fluorobenzyl)sulfamoyl)-2-oxoindolin-3-ylidene)hydrazinyl)benzoic acid]: in the data set with cells, the “green fluorescence in confocal images of internal sections of cells” value is reported as “did not have green fluorescence”. For the same molecule, the “effect on viable cells” value with TF-1/Shp2^E76K cells [1] was “did not affect”. In addition, the “fluorescent signal associated with the cell pellets” value in the data set on TF-1/Shp2^E76K cells [2] was “only trace amount”. In data set [3], the “association rate Ka” value was 22400 M⁻¹ s⁻¹. For the same molecule, the “best fitted inhibition model” value in data set [4] is “competitive inhibition model”. Further, the “activity in cell-based Shp2 inhibition assays” value on Shp2 [5] is “no detectable activity”. The “effect on EGF-stimulated Shp2 PTP activity” value on Shp2 [6] is on record as “did not affect”. Moreover, the “Shp2^E76K PTP activity in treated cells” value on Shp2^E76K was “no decrease”.
As for “IFN-γ: interferon-γ, cytokine used to stimulate STAT1 signaling in HT-29 cells”, in the data set on ISRE-luciferase reporter, the “activation of ISRE luciferase activity” value turned out to be 26%. Also, the fraction of inhibition in the data set with HT-29 cells is given as 0.18.
